# Yeast growth inh = chemicals that inhibit yeast BB579 growth in restrictive medium (lifespan-shortening candidates); inhibition, % at 10 µM; hit rate 0.51% among 140,000; S. cerevisiae BB579 growth, OD615, 48 h;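 active = inhibition above a set limit, 3 SD over the mean compound inhibition, cut at about 44% in these data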
#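 controls = amphotericin B 10 µg/mL, positive | assay system = DeaD yeast strain BB579 | schedule = 48 h compound exposure at 30 °C after 4 h preincubation | detection = OD615 turbidity measurement | medium = restrictive CSMM-D medium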
# Measles CPE = protection of cells from measles virus; Measles virus-infected cells, CPE protection, absorbance; protection (pct of control), % at 4 µM; hit rate 1.5% among 140,000; AID 841; in the data active = protection mostly above about 24%, no sharp cut-off; inactive = mostly below about 26%
# Insulin prom inh = TRM-6 insulin promoter activity inhibition | TRM-6 cells, insulin promoter-eGFP reporter, imaging; reporter expression induced with tamoxifen | inhibition, % at 2 µM | hit rate 0.9% among 130,000;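 active = inhibition above the mean plus 3 SD, with well images judged a real hit on visual review, cut at about 60% in these data, passing the limit was not always enough; inconclusive = inhibition over the cutoff but images rejected on review; inactive = inhibition not above the cutoff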
# Mdm2 ligase inh = blocks human Mdm2 ubiquitin ligase activity | Q00987 | cell-based MDM2 ubiquitination luciferase reporter, 2 h; 0 = plate control, 100 = twice control, blank-subtracted | signal enhancement, % at 5 µM | hit rate 0.11% among 210,000;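 active = signal enhancement of 30% or more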;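 also: luminescence tracks abundance of the self-degrading MDM2-luciferase fusion protein; higher signal means inhibition of MDM2 E3 ligase activity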
# Target sequence (Q00987 whole entry, looked up, the tested form may be a part): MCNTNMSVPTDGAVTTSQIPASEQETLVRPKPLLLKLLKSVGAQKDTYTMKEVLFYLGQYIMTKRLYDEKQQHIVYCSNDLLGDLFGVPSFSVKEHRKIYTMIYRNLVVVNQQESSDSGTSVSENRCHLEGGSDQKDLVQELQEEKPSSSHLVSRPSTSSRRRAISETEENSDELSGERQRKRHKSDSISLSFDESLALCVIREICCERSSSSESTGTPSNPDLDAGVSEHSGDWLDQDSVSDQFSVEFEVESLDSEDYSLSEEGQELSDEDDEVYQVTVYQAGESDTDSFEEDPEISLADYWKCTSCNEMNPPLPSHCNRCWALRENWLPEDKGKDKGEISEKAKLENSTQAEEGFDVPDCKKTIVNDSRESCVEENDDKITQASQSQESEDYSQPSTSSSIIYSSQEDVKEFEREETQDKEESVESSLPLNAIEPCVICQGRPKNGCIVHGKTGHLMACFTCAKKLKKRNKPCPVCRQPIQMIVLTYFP
#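 Assay system: stable mammalian line carrying autodegrading MDM2–luciferase fusion reporter; amount: 2000 cells seeded into each well; buffer or medium: DMEM; benchmarks: plate control and blank wells; signal: luciferase luminescence; timing: 2 h compound exposure at 37 °C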
# RAM inhibit = yeast RAM network inhibition; hit rate 1.8% among 190,000; AID 868; inhibition, % at 50 µM; S. cerevisiae dse1pr::URA3 reporter, 5-FOA growth OD615, 2 d; analog-sensitive cbk1-as2 kinase mutant strain;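 active = inhibition above a set limit, 3 SD over mean compound inhibition, cut at about 8.4% in these data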;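 also: 0% = DMSO-only wells with no growth and 100% = 10 µM 1-NA-PP1 full growth; inhibition rescues growth on 5-FOA so higher OD means more RAM inhibition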
# Yeast life ext = extends the lifespan of yeast; S. cerevisiae growth with nicotinamide, OD615; deaD strain in restrictive glucose medium; inhibition of the nicotinamide effect, % at 10 µM; hit rate 0.68% among 130,000;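 active = inhibition above a set limit, placed 3 SD over the median of all compounds, cut at about 26% in these data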;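 also: 0% = nicotinamide-treated wells and 100% = cells grown without nicotinamide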
#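 Assay system: DeaD-strain S. cerevisiae. Medium: CSMM-D glucose medium, restrictive. Reagent: nicotinamide, 1.5 mM, co-present with compound. Compound: 10 µM single point, 0.25% DMSO. Schedule: culture preincubation 4 h, compound exposure 48 h, both 30 °C. Detection: absorbance at 615 nm.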
# * marks the source's active call; other numbers are inactive results; ? = inconclusive; . = not tested or not shown. In the library only some 4% were active in any assay of this set; here they are far more common.
SMILES,Yeast growth inh,Measles CPE,Insulin prom inh,Mdm2 ligase inh,RAM inhibit,Yeast life ext
COc1ccc(/C=C/C=C2\NC(=S)NC2=O)cc1,.,.,.,-9,10*,.
CC(C)c1ccc(C2NC(=S)NC3=C2C(=O)CC(C)(C)C3)cc1 (stereo not given),-9,5,.,-8,4,3
Cc1[nH]oc(=O)c1N=Nc1ccccc1,22,8,19,1,-1,32*
C/C(=N/NC(=O)c1cccc(N2CCCC2=O)c1)c1ccncc1,.,.,.,-3,6,.
COc1ccc(-c2nnc(SCc3nc4ccccc4c(=O)[nH]3)o2)cc1,.,.,.,-9,.,.
CC(C)c1ccc(N2C(=O)CC(NNC(=O)c3cccnc3)C2=O)cc1 (stereo not given),.,.,.,-13,.,.
COc1ccc(-c2nc(CCNS(=O)(=O)c3ccc4c(c3)OCCO4)cs2)cc1,18,3,.,-8,3,-10
COc1ccc(CNC(=O)CSc2nnc(-c3ccc(NC(C)=O)cc3)n2C)cc1,48*,5,-269,-4,1,-27
CCOC(=O)c1[nH]nc(C(=O)c2ccc(Br)cc2)c1O,-35,.,.,-29,2,48*
COC(=O)c1sccc1NC(=O)CSc1cc(Cl)ccc1Cl,-34,11,-2,-20,9.5*,-14
Cc1ccc(/C=C2\Oc3cc(OC(=O)N4CCOCC4)ccc3C2=O)cc1,-29,11,2,-9,7,-4
O=C(Nc1cccc2ccccc12)NC1CCCc2ccccc21 (stereo not given),-42,4,-21,-21,8,-1
CC(=O)NCCn1c(SCc2ccccc2C)nc2ccccc2c1=O,-58,6,17,-5,0,-10
CCc1ccc(S(=O)(=O)NCCc2cn3ccsc3n2)s1,46*,7,.,-16,0,11
N#Cc1cnn(-c2ccccc2)c1NC(=O)CN1CCN(c2ccccc2)CC1,.,.,.,-8,.,.
COc1ccc(C(=O)c2ccc(N3CCN(C(=O)c4ccc(F)cc4)CC3)c(F)c2)cc1Br,-63,56*,-31,-9,6,3
Nc1ccc(N2CCN(C(=O)c3ccco3)CC2)cc1,-20,60*,33,-5,-1,-11
COc1ccc(O[C@H]2C=C[C@@H](c3ccccc3)O[C@@H]2COC(=O)CC/C(C)=N/O[C@@H](C)c2cn([C@H](CO)Cc3ccccc3)nn2)cc1,-60,12,-86,.,11*,3
COc1cccc(NC(=O)c2ccc3c(c2)N(CC(=O)N2CCCCC2)C(=O)C(C)(C)O3)c1,-3,2,.,-10,8.8*,-26
Cc1noc(C)c1COc1ccc(C(=O)OCC(=O)N2CC3(C)CC2CC(C)(C)C3)cc1 (stereo not given),-28,51*,14,-15,1,-6
C/C(=N\O)C(=O)NCCCNCCCN(C)C,3,49*,3,10,1,-9
O=C(COc1ccc(-c2ccccc2)cc1)N1CCN(S(=O)(=O)Cc2ccccc2)CC1,-25,3,-28,-6,5,-5
O=C(Nc1nnc(-c2cccs2)s1)c1cccc(F)c1,.,.,20,-13,3,.
OCc1ccc(O)c2ncccc12,96*,1,-18,-19,3,-21
Cc1ccc(CNC(=O)CSc2nc3ccccc3c3nc(C)nn23)cc1,-72,29,-127,-15,0,-7
SMILES,Yeast growth inh,Measles CPE,Insulin prom inh,Mdm2 ligase inh,RAM inhibit,Yeast life ext
COc1cc([N+](=O)[O-])ccc1NC(=O)CCCOc1cc(C)ccc1C,-23,9,.,-11,9.9*,-1
CC1CCc2cc(F)cc3c(O)c(C(=O)NCC4CCCO4)c(=O)n1c23 (stereo not given),-66,14,16,-7,11*,-1
COC(=O)c1ccc(C)c(NS(=O)(=O)c2ccc(OC)cc2)c1,-44,3,100*,-2,-1,1
COC(=O)/C(=C1/Oc2ccc(C)cc2S1)C(F)(F)F,-45,23,.,12,1,10
NC(=O)/C(=C\c1cccnc1)NC(=O)c1ccccc1,.,.,-56,-41,2,.
O=C(Nc1ccccc1)Nc1cc(Cl)cc(Cl)c1,-18,63*,41,-7,6,-11
